Measured values: PubChem BioAssay AID624010 (Broad Institute, 2012)

Target: Scavenger receptor class B member 1 (Mus musculus) (UniProt Q61009)
Assay: HDL cholesteryl ester uptake inhibitors via mutant SR-BI, dose response, mechanism study for SR-BI HDL uptake inhibitor project, cell-based, C384S mutant, scintillation, dry powder (AID 624010)
Conditions: CHO ldlA C384S mSR-BI, [3H]CE-HDL uptake
Summary of the method: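 Assay system: CHO cells without LDL receptor, expressing C384S mutant mouse SR-BI. Medium: Ham's F12K with 0.5% fatty-acid-free BSA and 0.5% DMSO. Probe or stimulus: [3H]CE-HDL. Incubation: 1 h compound preincubation, then 2 h HDL uptake, 37 °C. Measured by: scintillation counting of [3H] label. Control set: unlabeled HDL excess (40-fold) and no-compound wells.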

Scavenger receptor class B member 1 (Mus musculus), sequence (Q61009 whole entry C384S): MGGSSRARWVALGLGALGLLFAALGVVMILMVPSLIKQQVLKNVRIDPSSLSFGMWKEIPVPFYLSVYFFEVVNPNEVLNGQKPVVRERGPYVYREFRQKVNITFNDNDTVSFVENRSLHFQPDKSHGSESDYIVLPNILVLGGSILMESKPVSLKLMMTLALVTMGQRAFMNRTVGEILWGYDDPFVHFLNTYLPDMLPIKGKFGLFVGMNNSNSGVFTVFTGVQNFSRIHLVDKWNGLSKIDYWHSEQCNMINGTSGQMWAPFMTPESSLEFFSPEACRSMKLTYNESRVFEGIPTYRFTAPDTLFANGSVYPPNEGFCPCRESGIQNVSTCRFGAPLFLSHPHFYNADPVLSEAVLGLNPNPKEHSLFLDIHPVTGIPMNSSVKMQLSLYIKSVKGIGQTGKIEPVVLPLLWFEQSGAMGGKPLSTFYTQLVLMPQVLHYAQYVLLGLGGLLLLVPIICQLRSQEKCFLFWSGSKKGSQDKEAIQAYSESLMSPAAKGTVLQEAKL

- AC50: 500 nM
SMILES: CC(C)NC(=O)Nc1ccc2c(c1)C(=O)N([C@H](C)CO)C[C@@H](C)[C@H](CN(C)S(=O)(=O)c1ccc(Cl)cc1)O2
